Results collected from several papers.
Lines come from different studies, so protocols differ.
Target: PAS domain-containing serine/threonine-protein kinase (PASK, Homo sapiens, UniProt Q96RG2)

The remaining signal of `O=C1NC(=O)c2cc(Nc3ccc(F)cc3)c(Nc3ccc(F)cc3)cc21` is reported as 91.3% (cell-free assay; 0.5 µM).
`COc1cc2ncnc(Nc3ccc(Oc4ccccc4)cc3C)c2cc1OC` gave an inhibition of -2% (enzyme activity; inhibitor; 1 µM).
The inhibition of `CN1CC(Oc2cnc(C#N)cc2-c2ccn3nc(NC(=O)C4CC4)cc3c2)C1` is reported as -16% (enzyme activity; inhibitor; 1 µM).
With `Cc1ccc(Nc2nccc(N(C)c3ccc4c(C)n(C)nc4c3)n2)cc1S(N)(=O)=O` the inhibition was 1% (enzyme activity; inhibitor; 10 µM).
The activity vs control of `Cc1cc(NC(=O)c2cccc3cc(-c4cccc5[nH]nc(N)c45)ccc23)ccc1F` is reported as 89% (enzyme activity; inhibitor; 0.1 µM).
For `O=C1Nc2ccc(Cl)cc2C1=Cc1cc(Cl)c(O)c(Cl)c1`, the remaining signal was 70% (cell-free assay; 0.5 µM).
`CC(C)(C)c1nc2c(s1)c1nc(N)ncc1c1ccc(NS(=O)(=O)c3c(F)cccc3F)c(F)c12` gave a remaining activity of 99% (enzyme activity; inhibitor; radiometric; 1 µM).
For `CNC(=O)c1cc(Oc2ccc(NC(=O)Nc3ccc(Cl)c(C(F)(F)F)c3)cc2)ccn1`, the inhibition was -6% (enzyme activity; inhibitor; 0.3 µM).
The remaining activity of `COc1cc(Cl)c(C(=O)N[C@@H](CN[C@H]2CC[C@@H](N)CC2)Cc2ccc(C#N)cc2)cc1-c1ccc(CN[C@H](C)c2ccc(C)cc2)o1` is reported as 72% (enzyme activity; inhibitor; 1 µM).
The inhibition of `CC/C(=N\NC(=O)NCc1cccc(O)c1)c1ccc(O)c(C)c1O` is reported as -0.2% (enzyme activity; inhibitor; 0.1 µM).
`Cc1sc(C(=O)NC2COC2)cc1-n1cc(NC(=O)Nc2c(F)cccc2Cl)cn1` has a remaining activity of 96.1% (enzyme activity; inhibitor; 10 µM).
The remaining signal of `Cc1ccc(NC(=O)c2ccc(C)c(C(F)(F)F)c2)cc1C#Cc1nn(C2CCC(O)CC2)c2ncnc(N)c12` (centres unmarked) is reported as 113% (cell-free assay; 10 µM).
For `CCN(CC)CCNC(=O)c1c(C)[nH]c(/C=C2\C(=O)Nc3ccc(F)cc32)c1C`, the inhibition was -5% (enzyme activity; inhibitor; 0.3 µM).
`O=C(Nc1cnn(-c2csc(C(=O)NC3COC3)c2)c1)Nc1c(F)cccc1Cl` has a remaining activity of 99.7% (enzyme activity; inhibitor; 5 µM).
